{"source": "ChEMBL document CHEMBL1759839", "about": "“Synthesis, biopharmaceutical characterization, antimicrobial and antioxidant activities of 1-(4'-O-β-D-glucopyranosyloxy-2'-hydroxyphenyl)-3-aryl-propane-1,3-diones” (2011)", "format_in_all_cases": "functional", "key": {"Staphylococcus aureus": {"system": "Staphylococcus aureus", "test": "Antibacterial activity against Staphylococcus aureus ATCC 25923 after 24 hrs", "details": "ATCC 25923, 24 h", "method_in_brief": "(§1)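 Twofold broth dilution MIC in Mueller-Hinton broth, pH 6.9, inoculum (1-2) × 10³ cells/mL. Compounds and ampicillin trihydrate were dissolved in DMSO at 20 mg/mL stock and serially diluted from 20 down to 0.005. […] Plates incubated at 36 °C with a humid chamber and read visually after 24 h. MIC was the lowest concentration with no visible turbidity.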"}, "Candida albicans": {"system": "Candida albicans", "test": "Antifungal activity against Candida albicans ATCC 10231 after 48 hrs", "details": "ATCC 10231, 48 h", "method_in_brief": "(§2)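 Yeasts grown on Sabouraud dextrose agar, then in Sabouraud liquid medium at 36 °C overnight. Inoculum diluted in MOPS-buffered RPMI-1640 with L-glutamine, pH 7, to 2.5 × 10³ cfu/mL final. Twofold dilutions were made from a 20 mg/mL DMSO stock, with fluconazole as reference and DMSO at most 12.5% final. Incubated at 36 °C, humid, and read visually at 48 h. MIC was the lowest concentration giving no visible turbidity.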"}, "Escherichia coli [1]": {"system": "Escherichia coli", "test": "Antibacterial activity against Escherichia coli ATCC […] after 24 hrs", "method_in_brief": "as §1"}, "Nakaseomyces glabratus": {"system": "Nakaseomyces glabratus", "test": "Antifungal activity against Candida glabrata ATCC 36583 after 48 hrs", "details": "ATCC 36583, 48 h", "method_in_brief": "as §2"}, "Bacillus subtilis": {"system": "Bacillus subtilis", "test": "Antibacterial activity against Bacillus subtilis ATCC 6633 after 24 hrs", "details": "ATCC 6633, 24 h", "method_in_brief": "as §1"}, "[2]": {"system": "Radical scavenging activity", "test": "Antioxidant activity assessed as DPPH free radical scavenging activity after 20 mins by spectrophotometric analysis", "set-up": "concentration or dose not given beside the values", "method_in_brief": "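Reduction of methanolic DPPH radical, with absorbance recorded at 516 nm and run in triplicate. Percent scavenging was calculated from the initial and final absorbance of each solution.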"}, "Pseudomonas aeruginosa": {"system": "Pseudomonas aeruginosa", "test": "Antibacterial activity against Pseudomonas aeruginosa ATCC 27853 after 24 hrs", "details": "ATCC 27853, 24 h", "method_in_brief": "as §1"}, "Escherichia coli [3]": {"system": "Escherichia coli", "test": "Antibacterial activity against Escherichia coli ATCC […]", "method_in_brief": "as §1"}}, "data": [{"smiles": "O=C(CC(=O)c1ccccc1Cl)c1ccc(O[C@@H]2O[C@H](CO)[C@@H](O)[C@H](O)[C@H]2O)cc1O", "values": [{"measurement": "MIC", "setting": "Staphylococcus aureus", "result": 150, "unit": "µg/mL"}, {"measurement": "MIC", "setting": "Candida albicans", "result": 5000, "unit": "µg/mL"}, {"measurement": "MIC", "setting": "Escherichia coli [1]", "result": 20, "unit": "µg/mL"}, {"measurement": "MIC", "setting": "Nakaseomyces glabratus", "result": 5000, "unit": "µg/mL"}, {"measurement": "MIC", "setting": "Bacillus subtilis", "result": 1250, "unit": "µg/mL"}, {"measurement": "Activity", "setting": "[2]", "result": 89.1, "unit": "%"}, {"measurement": "MIC", "setting": "Pseudomonas aeruginosa", "result": 20, "unit": "µg/mL"}]}, {"smiles": "COc1cccc(C(=O)CC(=O)c2ccc(O[C@@H]3O[C@H](CO)[C@@H](O)[C@H](O)[C@H]3O)cc2O)c1", "values": [{"measurement": "MIC", "setting": "Staphylococcus aureus", "result": 625, "unit": "µg/mL"}, {"measurement": "MIC", "setting": "Candida albicans", "result": 10000, "unit": "µg/mL"}, {"measurement": "MIC", "setting": "Escherichia coli [1]", "result": 2500, "unit": "µg/mL"}, {"measurement": "MIC", "setting": "Nakaseomyces glabratus", "result": 5000, "unit": "µg/mL"}, {"measurement": "MIC", "setting": "Bacillus subtilis", "result": 150, "unit": "µg/mL"}, {"measurement": "Activity", "setting": "[2]", "result": 77.3, "unit": "%"}, {"measurement": "MIC", "setting": "Pseudomonas aeruginosa", "result": 5000, "unit": "µg/mL"}]}, {"smiles": "OC(Cn1cncn1)(Cn1cncn1)c1ccc(F)cc1F", "note": "[FLUCONAZOLE]", "values": [{"measurement": "MIC", "setting": "Candida albicans", "result": 10, "unit": "µg/mL"}, {"measurement": "MIC", "setting": "Nakaseomyces glabratus", "result": 10, "unit": "µg/mL"}]}, {"smiles": "O=C(CC(=O)c1ccc(O[C@@H]2O[C@H](CO)[C@@H](O)[C@H](O)[C@H]2O)cc1O)c1ccccc1", "values": [{"measurement": "MIC", "setting": "Staphylococcus aureus", "result": 300, "unit": "µg/mL"}, {"measurement": "MIC", "setting": "Candida albicans", "result": 2500, "unit": "µg/mL"}, {"measurement": "MIC", "setting": "Escherichia coli [1]", "result": 1250, "unit": "µg/mL"}, {"measurement": "MIC", "setting": "Nakaseomyces glabratus", "result": 2500, "unit": "µg/mL"}, {"measurement": "MIC", "setting": "Bacillus subtilis", "result": 150, "unit": "µg/mL"}, {"measurement": "Activity", "setting": "[2]", "result": 81.2, "unit": "%"}, {"measurement": "MIC", "setting": "Pseudomonas aeruginosa", "result": 150, "unit": "µg/mL"}]}, {"smiles": "CC1(C)S[C@@H]2[C@H](NC(=O)[C@H](N)c3ccccc3)C(=O)N2[C@H]1C(=O)O", "note": "[AMPICILLIN]", "values": [{"measurement": "MIC", "setting": "Staphylococcus aureus", "result": 19, "unit": "µg/mL"}, {"measurement": "MIC", "setting": "Escherichia coli [1]", "result": 10, "unit": "µg/mL"}, {"measurement": "MIC", "setting": "Bacillus subtilis", "result": 5, "unit": "µg/mL"}, {"measurement": "MIC", "setting": "Pseudomonas aeruginosa", "result": 5, "unit": "µg/mL"}]}, {"smiles": "O=C1O[C@H]([C@@H](O)CO)C(O)=C1O", "values": [{"measurement": "Activity", "setting": "[2]", "result": 98, "unit": "%"}]}, {"smiles": "O=C(CC(=O)c1ccc(O[C@@H]2O[C@H](CO)[C@@H](O)[C@H](O)[C@H]2O)cc1O)c1cccc(Cl)c1", "values": [{"measurement": "MIC", "setting": "Staphylococcus aureus", "result": 150, "unit": "µg/mL"}, {"measurement": "MIC", "setting": "Candida albicans", "result": 10000, "unit": "µg/mL"}, {"measurement": "MIC", "setting": "Escherichia coli [1]", "result": 20, "unit": "µg/mL"}, {"measurement": "MIC", "setting": "Nakaseomyces glabratus", "result": 10000, "unit": "µg/mL"}, {"measurement": "MIC", "setting": "Bacillus subtilis", "result": 625, "unit": "µg/mL"}, {"measurement": "Activity", "setting": "[2]", "result": 83.5, "unit": "%"}, {"measurement": "MIC", "setting": "Pseudomonas aeruginosa", "result": 1250, "unit": "µg/mL"}]}, {"smiles": "Cc1ccc(C(=O)CC(=O)c2ccc(O[C@@H]3O[C@H](CO)[C@@H](O)[C@H](O)[C@H]3O)cc2O)cc1", "values": [{"measurement": "MIC", "setting": "Staphylococcus aureus", "result": 625, "unit": "µg/mL"}, {"measurement": "MIC", "setting": "Candida albicans", "result": 5000, "unit": "µg/mL"}, {"measurement": "MIC", "setting": "Escherichia coli [1]", "result": 5000, "unit": "µg/mL"}, {"measurement": "MIC", "setting": "Nakaseomyces glabratus", "result": 5000, "unit": "µg/mL"}, {"measurement": "MIC", "setting": "Bacillus subtilis", "result": 2500, "unit": "µg/mL"}, {"measurement": "Activity", "setting": "[2]", "result": 82, "unit": "%"}, {"measurement": "MIC", "setting": "Pseudomonas aeruginosa", "result": 5000, "unit": "µg/mL"}]}, {"smiles": "COc1ccc(C(=O)CC(=O)c2ccc(O[C@@H]3O[C@H](CO)[C@@H](O)[C@H](O)[C@H]3O)cc2O)cc1", "values": [{"measurement": "MIC", "setting": "Staphylococcus aureus", "result": 2500, "unit": "µg/mL"}, {"measurement": "MIC", "setting": "Candida albicans", "result": 1250, "unit": "µg/mL"}, {"measurement": "MIC", "setting": "Escherichia coli [1]", "result": 5000, "unit": "µg/mL"}, {"measurement": "MIC", "setting": "Nakaseomyces glabratus", "result": 2500, "unit": "µg/mL"}, {"measurement": "MIC", "setting": "Bacillus subtilis", "result": 2500, "unit": "µg/mL"}, {"measurement": "Activity", "setting": "[2]", "result": 73.5, "unit": "%"}, {"measurement": "MIC", "setting": "Pseudomonas aeruginosa", "result": 30, "unit": "µg/mL"}, {"measurement": "MIC", "setting": "Escherichia coli [3]", "result": 5000, "unit": "µg/mL"}]}, {"smiles": "O=C(CC(=O)c1ccc(O[C@@H]2O[C@H](CO)[C@@H](O)[C@H](O)[C@H]2O)cc1O)c1ccc(Cl)cc1", "values": [{"measurement": "MIC", "setting": "Staphylococcus aureus", "result": 150, "unit": "µg/mL"}, {"measurement": "MIC", "setting": "Candida albicans", "result": 150, "unit": "µg/mL"}, {"measurement": "MIC", "setting": "Escherichia coli [1]", "result": 70, "unit": "µg/mL"}, {"measurement": "MIC", "setting": "Nakaseomyces glabratus", "result": 5000, "unit": "µg/mL"}, {"measurement": "MIC", "setting": "Bacillus subtilis", "result": 300, "unit": "µg/mL"}, {"measurement": "Activity", "setting": "[2]", "result": 84.3, "unit": "%"}, {"measurement": "MIC", "setting": "Pseudomonas aeruginosa", "result": 20, "unit": "µg/mL"}]}, {"smiles": "Cc1cccc(C(=O)CC(=O)c2ccc(O[C@@H]3O[C@H](CO)[C@@H](O)[C@H](O)[C@H]3O)cc2O)c1", "values": [{"measurement": "MIC", "setting": "Staphylococcus aureus", "result": 20, "unit": "µg/mL"}, {"measurement": "MIC", "setting": "Candida albicans", "result": 2500, "unit": "µg/mL"}, {"measurement": "MIC", "setting": "Escherichia coli [1]", "result": 5000, "unit": "µg/mL"}, {"measurement": "MIC", "setting": "Nakaseomyces glabratus", "result": 10000, "unit": "µg/mL"}, {"measurement": "MIC", "setting": "Bacillus subtilis", "result": 2500, "unit": "µg/mL"}, {"measurement": "Activity", "setting": "[2]", "result": 79.5, "unit": "%"}, {"measurement": "MIC", "setting": "Pseudomonas aeruginosa", "result": 10000, "unit": "µg/mL"}]}]}
